Screens as filed in PubChem BioAssay.
OX1R antag-1: OX1R (human) antagonism; O43613; OX1R-expressing cells, FRET antagonist read-out; inhibition, % at 6.6 µM; actives 1.8% (n = 330,000); in the data active means inhibition mostly above about 38%, no sharp cut-off; inactive means mostly below about 40%
Target sequence (O43613 whole entry, looked up): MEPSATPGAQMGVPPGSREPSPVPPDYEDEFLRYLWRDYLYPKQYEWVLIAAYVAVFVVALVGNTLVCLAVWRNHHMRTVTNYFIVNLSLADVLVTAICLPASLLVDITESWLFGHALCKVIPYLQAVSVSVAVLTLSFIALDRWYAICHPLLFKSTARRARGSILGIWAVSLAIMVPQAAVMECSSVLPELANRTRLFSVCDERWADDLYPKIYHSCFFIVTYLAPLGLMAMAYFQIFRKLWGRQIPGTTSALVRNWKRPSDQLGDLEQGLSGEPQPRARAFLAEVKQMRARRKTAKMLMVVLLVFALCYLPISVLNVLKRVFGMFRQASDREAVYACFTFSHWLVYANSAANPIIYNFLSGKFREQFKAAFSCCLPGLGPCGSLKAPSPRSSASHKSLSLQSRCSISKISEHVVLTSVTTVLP
GPR7 antag: blocks human GPR7 receptor signaling; P48145; GPR7-expressing cells, fluorescence antagonist assay; inhibition, % at 4.4 µM; actives 1.1% (n = 290,000); AID 1861; in the data active means inhibition above about 16%, passing the limit was not always enough;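 further: cells stimulated with the agonist NPW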
OX1R antag-2: antagonists of human orexin 1 receptor. O43613. inhibition, % at 5 µM. actives 0.43% (n = 330,000). AID 434989. CHO/OX1R cells, Fluo-8 calcium fluorescence, orexin A;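 active means inhibition above its plate's threshold, mean inhibition of all tested compounds on the plate plus 3 SD, cut at about 37% in these data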
TAAR1 antag: human TAAR1 antagonism; AID 624466; CHO RD-HGA16 TAAR1, Fluo-8 calcium fluorescence, antagonist; actives 1.5% (n = 360,000); inhibition, % at 3 µM;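 active means inhibition above a per-plate cutoff, the mean inhibition of test compounds on that plate plus 3 SD, cut at about 49% in these data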
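Test system – hTAAR1-expressing CHO RD-HGA16 cells, Gα16-coupled · Reagent – β-PEA at EC80 concentration, post-compound challenge · Compound dosing – 3 µM, single point · Timing – 140 s kinetic read after compound, 140 s after agonist · Detection – Fluo-8 intracellular calcium dye fluorescence, real-time kinetic reads · Control set – DMSO and EC80 PEA controls · Repeats – n of 1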
CHO parental Ca: signal in parental CHO cells, OX1R antagonist counter-screen | AID 463079 | inhibition, % at 5.6 µM | parental CHO-K1, ATP-induced calcium, Fluo-8 fluorescence | actives 0.63% (n = 330,000);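 active means inhibition above that plate's mean sample inhibition plus 3 SD, cut at about 26% in these data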
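material = parental CHO cells | also added = ATP as calcium-mobilizing challenge | dosing = single point at 5.6 µM | detection = intracellular calcium via Fluo-8 no-wash fluorescent dye | read-out = % inhibition | benchmarks = low control ATP plus DMSO, high control DMSO only | repeats = one well per compound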
TAAR1 agonist: human TAAR1 agonism. AID 624467. actives 0.99% (n = 360,000). CHO RD-HGA16 TAAR1, Fluo-8 calcium fluorescence; vehicle wells 0%, saturating PEA agonist 100%. Q96RJ0. activation, % at 3 µM;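 active means activation above the mean activation of all test compounds in the run plus 3 SD, cut at about 38% in these data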
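System: CHO-derived RD-HGA16 cells with stable Gα16 and human TAAR1 / Times: 17-24 h plating, Fluo-8 75 min 37 °C, 30 min RT / Technique: calcium-sensitive Fluo-8 signal, excitation 470-495, emission 515-575 nm / Measure: % activation relative to PEA EC100 response / Benchmarks: DMSO and PEA EC100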
Large screens that a line does not name were inactive. Only some compounds are listed: those with a hit (about 4.5% of all), similar ones and a draw of the others.

COc1cccc(CN(C)C(=O)[C@@H](Cc2ccccc2)NC(=O)[C@H]2O[C@@H](n3ccc(=O)[nH]c3=O)[C@H](O)[C@@H]2O)c1	none (no result: OX1R antag-1, GPR7 antag, OX1R antag-2, CHO parental Ca)
Oc1[nH]c2ccccc2c1N=Nc1ccccc1F	TAAR1 agonist 39
CN(c1cccc(NC(=O)CN(c2ccc(Cl)c(Cl)c2)S(=O)(=O)c2ccccc2)c1)S(C)(=O)=O	TAAR1 antag 57
CC1CN(C(=O)COC(=O)c2cc([N+](=O)[O-])ccc2Cl)CC(C)O1 (centres undefined)	OX1R antag-1 41.0
CCCCCC(=O)NNC(=S)NC(=O)c1cccc([N+](=O)[O-])c1	none
CCOC(=O)c1c(C)[nH]c(C(=O)COC(=O)c2ccc(N3CCCC3=O)cc2)c1C	none
COC(=O)c1cccc(NC(=O)Nc2ccc(Cl)cc2)c1	CHO parental Ca 46
O=C(CNC(=O)c1ccco1)N=Nc1c(O)[nH]c2ccc(Br)cc12	OX1R antag-1 36, TAAR1 agonist 38
CN[C@H]1C[C@H]2c3[nH]c4ccc(-c5cccc(C)c5)cc4c3CCN2C[C@H]1[C@H](C)O	none (no result: OX1R antag-1, GPR7 antag, OX1R antag-2, CHO parental Ca)
CCC/C(=C1/c2ccccc2C(=O)N1c1ccccc1)c1ccc2[nH]ccc2c1	TAAR1 antag 57.6 (no result: GPR7 antag)
Cc1nn(-c2cccc([N+](=O)[O-])c2)c(N)c1-c1ccccc1	OX1R antag-1 41
Oc1ccc(Oc2ccc3c(C(F)(F)F)cc(C(F)(F)F)nc3n2)cc1	CHO parental Ca 49
O=C1c2ccccc2C(=O)N1CCC#Cc1ccc2cc(CCO)oc(=O)c2c1	TAAR1 antag 72 (no result: GPR7 antag)
COc1ccc(-c2cc(C(=O)Nc3cc(S(=O)(=O)N4CCOCC4)ccc3N3CCOCC3)c3ccccc3n2)cc1	TAAR1 antag 54
Cc1cc2c(N=O)c(NO)ccc2[nH]1	OX1R antag-1 62 (no result: TAAR1 antag, TAAR1 agonist)
CC(C)(C#N)NC(=O)C1CCCN1S(=O)(=O)c1ccc2ccccc2c1 (centres undefined)	none
COc1ccc2[nH]c3c(NCCC4=CCCCC4)ncnc3c2c1	GPR7 antag 23 (no result: OX1R antag-1, OX1R antag-2, CHO parental Ca)
COCCNC(=O)CN(C(=O)c1ccc(N2CCCC2)nc1)c1ccccc1	GPR7 antag 25
Cc1c(C(=O)N2CC3(CC(c4cccc(NC(=O)[C@H]5CCC(=O)N5)c4)=NO3)C[C@@H]2C(N)=O)cc([N+](=O)[O-])cc1[N+](=O)[O-] (some centres undefined)	none (no result: GPR7 antag)
Cc1ccccc1OCC(=O)NS(=O)(=O)c1ccc(Cl)cc1	none
COc1cccc2c1cc1c(=O)n(CC(=O)NCCCN3CCCCC3)nc(C)n12	none (no result: TAAR1 antag, TAAR1 agonist)
Cc1cc(C(C)(C)C)oc1C(=O)N(CC(=O)NC1CCCC1)Cc1ccccc1	none
CC(=O)OCC1=C(C(=O)OC(C)(C)C)N2C(=O)[C@@H](NC(=O)Cc3ccccc3)[C@H]2SC1	none (no result: OX1R antag-1, GPR7 antag, OX1R antag-2, CHO parental Ca)
COc1ccc(CCNC(=O)CN2C(=O)NC(c3ccccc3)(c3ccccc3)C2=O)cc1	OX1R antag-1 36 (no result: GPR7 antag)
CCOc1ccccc1NC(=O)C(OC(=O)c1ccccc1)c1ccccc1 (centres undefined)	CHO parental Ca 53
CN(CC(=O)Nc1ccc(F)cc1)C(=O)Cn1cnc2ccc([N+](=O)[O-])cc2c1=O	none (no result: GPR7 antag)
COc1ccc(CN2CCN(c3ccc(F)cc3)CC2)c(OC)c1OC	none
Cc1nc(N2CCN(S(=O)(=O)c3ccc(F)cc3)CC2)c2c(C)c(C)sc2n1	none (no result: GPR7 antag)
COCCNC(=O)c1ccccc1NC(=O)COc1ccccc1	none
O=C(COc1coc(CN2CCCc3ccccc32)cc1=O)Nc1cccc([N+](=O)[O-])c1	none (no result: GPR7 antag)
CCOc1ccccc1NC(=O)C1CCCCN1S(=O)(=O)c1ccc(F)cc1 (centres undefined)	OX1R antag-1 52.9
Cc1cccc(CCNC(=O)C2CCN(S(=O)(=O)c3c(C)noc3C)CC2)c1	none
Cc1ccc(-c2nnc(SCC(=O)N/N=C/c3ccc(C(=O)O)cc3)n2C2CCCCC2)cc1	none
CC(C)COC(=O)NCCCOC(=O)Nc1ccccc1	none
Cc1ccc(S(=O)(=O)NC(C)C(=O)NC(C)c2cccs2)cc1 (centres undefined)	none
COCCOC(=O)c1c(C)nc(SCC(=O)Nc2cccc3ccccc23)c(C#N)c1-c1ccco1	TAAR1 antag 51
